Source: ChEMBL document CHEMBL1149637, “Design, synthesis, and evaluation of potential inhibitors of brassinin glucosyltransferase, a phytoalexin detoxifying enzyme from Sclerotinia sclerotiorum” (Bioorg Med Chem, 2007)
Active and inactive are the calls of the source. The rule behind the calls is not given here.

What was measured:
Sclerotinia sclerotiorum [1] = experiment: Inhibition of Sclerotina sclerotiorums brassinin glucosyl transferase assessed as percent relative activity in relative to brassinin at 0.30 mM; design: scale not given: the % may be the effect or the level left
Summary of the method: (§1)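 Crude cell-free homogenate from clone #33 grown 7 days in PDB, induced with camalexin (0.05 mM final, 24 h). Mycelia were ground in ice-cold 50 mM Tris-HCl pH 8.0 buffer and centrifuged at 58,545g for 40 min. Inhibitor (from DMSO) was preincubated 30 min at room temperature with extract and UDPG (0.3 mM final). Brassinin (0.3 mM) was added, then 60 min incubation, EtOAc extraction and HPLC quantification of glucosylbrassinin. Protein measured by Bradford. Relative activity = specific activity vs brassinin-only control. Triplicate.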

Sclerotinia sclerotiorum [2] = experiment: Inhibition of Sclerotina sclerotiorums brassinin glucosyl transferase assessed as specific activity at 0.30 mM; summary of the method: as §1
Sclerotinia sclerotiorum [3] = experiment: Inhibition of Sclerotina sclerotiorums brassinin glucosyl transferase assessed as specific activity at 0.60 mM; summary of the method: as §1
Sclerotinia sclerotiorum [4] = experiment: Antifungal activity against Sclerotina sclerotiorum assessed as growth inhibition at 0.05 mM after 48 hrs; type: functional
Summary of the method: (§2)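 S. sclerotiorum clone #33 radial growth assay: mycelial plugs (4 mm, from 3-day-old PDA plates) placed upside down in wells of minimal medium containing compound diluted from 50 mM DMSO stock. Medium-only controls contained 1% DMSO. […] Run in triplicate, at least three times.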

[5] = Metabolic stability assessed as half life in Sclerotina sclerotiorum at 0.10 mM; type: ADME, organism-based; conditions: sclerotinia sclerotiorum, Sclerotinia sclerotiorum (whole organism)
Summary of the method: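 Four-day-old mycelial cultures in minimal medium (22 °C, 120 rpm, constant light) received inhibitor (0.050 or 0.10 mM final, in CH₃CN at 0.5% v/v). After 10 min, brassinin (0.05 mM final) was added. Samples were withdrawn over time, EtOAc-extracted and analysed by HPLC-DAD for remaining brassinin. Half-life of brassinin was compared with brassinin-only cultures. An uninoculated medium control was included.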

Sclerotinia sclerotiorum [6] = experiment: Antifungal activity against Sclerotina sclerotiorum assessed as growth inhibition at 0.10 mM after 48 hrs; type: functional; summary of the method: as §2
Sclerotinia sclerotiorum [7] = experiment: Inhibition of Sclerotina sclerotiorums brassinin glucosyl transferase assessed as percent relative activity in relative to brassinin at 0.60 mM; design: scale not given: the % may be the effect or the level left; summary of the method: as §1
Sclerotinia sclerotiorum [8] = experiment: Antifungal activity against Sclerotina sclerotiorum assessed as growth inhibition at 0.01 mM after 48 hrs; type: functional
Sclerotinia sclerotiorum [9] = experiment: Antifungal activity against Sclerotina sclerotiorum assessed as growth inhibition at 0.30 mM after 48 hrs; type: functional; summary of the method: as §2
Sclerotinia sclerotiorum [10] = experiment: Antifungal activity against Sclerotina sclerotiorum assessed as growth inhibition at 0.50 mM after 48 hrs; type: functional; summary of the method: as §2
[11] = Metabolic stability assessed as half life in Sclerotina sclerotiorum at less than 0.01 mM; type: ADME, organism-based; conditions: sclerotinia sclerotiorum, Sclerotinia sclerotiorum (whole organism)
[12] = Metabolic stability assessed as half life in Sclerotina sclerotiorum at 0.03 mM; type: ADME, organism-based; conditions: sclerotinia sclerotiorum, Sclerotinia sclerotiorum (whole organism)
[13] = Metabolic stability assessed as half life in Sclerotina sclerotiorum; type: ADME, organism-based; conditions: sclerotinia sclerotiorum, Sclerotinia sclerotiorum (whole organism)
Summary of the method: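 S. sclerotiorum clone #33 mycelial plugs were grown 4 days in minimal medium at 22 ± 1 °C, shaken at 120 rpm under constant light. Compound (0.050 or 0.10 mM final, in CH₃CN 0.5% v/v) was added, then brassinin (0.05 mM final) 10 min later. Samples taken over time were extracted with EtOAc, brassinin was measured by HPLC-DAD, and brassinin half-life was compared with brassinin-only cultures.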

Row | SMILES | Activity (Sclerotinia sclerotiorum [1]) [%] | Activity (10^-10.mol/mg/min) (Sclerotinia sclerotiorum [2]) | Activity (10^-10.mol/mg/min) (Sclerotinia sclerotiorum [3]) | inhibition at 50 µM (Sclerotinia sclerotiorum [4]) [%] | half-life at 100 µM [5] [min] | inhibition at 100 µM (Sclerotinia sclerotiorum [6]) [%] | Activity (Sclerotinia sclerotiorum [7]) [%] | inhibition at 10 µM (Sclerotinia sclerotiorum [8]) [%] | inhibition at 300 µM (Sclerotinia sclerotiorum [9]) [%] | Activity (Sclerotinia sclerotiorum [10]) | inhibition at 500 µM (Sclerotinia sclerotiorum [10]) [%] | half-life [11] [min] | half-life at 30 µM [12] [min] | half-life [13] [min] | Activity (Sclerotinia sclerotiorum [6]) | Activity (Sclerotinia sclerotiorum [9])
1 | c1ccc(-c2c[nH]c3ccccc23)cc1 [3-PHENYLINDOLE] | 23 | 0.35 | 0.19 | 93 | 600 | 100 | 13 | 78 |  |  |  |  |  |  |  | 
2 | Fc1ccc2[nH]cc(-c3nccs3)c2c1 [5-FLUOROCAMALEXIN] | 54 | 0.81 | 0.72 | 61 |  | 70 | 48 |  | 85 |  |  |  |  |  |  | 
3 | c1ccc(-c2cc3ccccc3[nH]2)cc1 | 39 | 0.59 | 0.59 |  |  |  | 39 |  |  |  |  |  |  |  |  | 
4 | CC(=O)Nc1cnc2ccccc2c1 | 100 | 1.58 | 1.53 |  |  |  | 100 |  |  | inactive |  |  |  |  |  | 
5 | c1ccc(-c2coc3ccccc23)cc1 | 53 | 0.79 | 0.63 |  |  | 32 | 42 |  | 64 |  | 80 |  |  |  |  | 
6 | CSC(=S)NCc1cc2ccccc2[nH]1 [ISOBRASSININ] | 42 | 0.63 | 0.41 |  |  | 48 | 27 |  | 100 |  |  | 120 |  |  |  | 
7 | CSC(=S)NCc1cc2ccccc2o1 | 43 | 0.64 | 0.43 |  |  | 32 | 29 |  | 100 |  |  |  | 360 |  |  | 
8 | CSC(=S)NCc1csc2ccccc12 | 81 | 1.22 | 1.12 |  |  | 10 | 75 |  | 63 |  | 89 |  |  |  |  | 
9 | CSC(=S)NCc1c[nH]c2ccccc12 [BRASSININ] |  |  |  |  |  | 37 |  |  | 100 |  |  |  |  | 540 |  | 
10 | c1ccc2[nH]c(-c3cscn3)nc2c1 [THIABENDAZOLE] |  |  |  |  |  | 86 |  |  |  |  | 93 |  |  |  |  | 
11 | Fc1cccc2[nH]cc(-c3ccccc3)c12 | 37 | 0.55 | 0.43 | 100 |  |  | 29 | 47 |  |  |  |  |  |  |  | 
12 | Fc1ccc2c(-c3nccs3)c[nH]c2c1 | 66 | 0.97 | 1 |  |  |  | 63 |  |  |  |  |  |  |  |  | 
13 | CSC(=S)NCc1c[nH]c2ncccc12 | 68 | 1.02 | 0.75 |  |  |  | 50 |  | 28 |  | 65 |  |  |  | inactive | 
14 | CSC(=S)NCc1coc2ccccc12 | 50 | 0.75 | 0.55 |  | 540 |  | 37 |  | 23 |  | 45 |  |  |  | inactive | 
15 | Fc1ccc2c(-c3ccccc3)c[nH]c2c1 [6-FLUORO-3-PHENYLINDOLE] | 23 | 0.34 | 0.2 | 87 | 600 | 93 | 13 | 65 |  |  |  |  |  |  |  | 
16 | COC(=O)c1cnn2ccc(OC)cc12 | 100 | 1.51 | 1.49 |  |  |  | 100 |  |  |  | 20 |  |  |  |  | inactive
17 | COc1ccn2ncc(CNC(=S)SC)c2c1 | 98 | 1.47 | 1.48 |  |  |  | 99 |  |  |  |  |  |  |  |  | 
18 | c1ccc2c(-c3nccs3)c[nH]c2c1 [CAMALEXIN] | 63 | 0.95 | 0.84 | 81 |  | 100 | 56 |  |  |  |  |  |  |  |  | 
